# From the M2OR odorant receptor database
# Legend:
# Details in all cases: stereoisomer not certain
# UniProt Q8VH21 = biological target: T1, UniProt Q8VH21
# T1 sequence (whole entry): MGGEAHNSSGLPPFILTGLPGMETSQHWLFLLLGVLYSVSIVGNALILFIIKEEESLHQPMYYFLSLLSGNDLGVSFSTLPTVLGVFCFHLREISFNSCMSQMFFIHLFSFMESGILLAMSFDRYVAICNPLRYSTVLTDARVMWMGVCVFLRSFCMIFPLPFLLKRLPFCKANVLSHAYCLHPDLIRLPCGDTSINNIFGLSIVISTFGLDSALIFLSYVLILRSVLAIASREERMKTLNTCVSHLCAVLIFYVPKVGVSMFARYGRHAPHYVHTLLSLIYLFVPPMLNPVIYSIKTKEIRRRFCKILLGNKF
# Method in brief: (§1)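 Each entry records the cell line, G-protein, co-transfected protein and tags used. Methods varied with the source, often transient luciferase assays in mammalian cell lines. A receptor–molecule pair is called responsive (active) if the original authors judged its signal statistically different from baseline and non-responsive (inactive) otherwise.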
# UniProt Q920P1 = biological target: T2, UniProt Q920P1
# T2 sequence (whole entry): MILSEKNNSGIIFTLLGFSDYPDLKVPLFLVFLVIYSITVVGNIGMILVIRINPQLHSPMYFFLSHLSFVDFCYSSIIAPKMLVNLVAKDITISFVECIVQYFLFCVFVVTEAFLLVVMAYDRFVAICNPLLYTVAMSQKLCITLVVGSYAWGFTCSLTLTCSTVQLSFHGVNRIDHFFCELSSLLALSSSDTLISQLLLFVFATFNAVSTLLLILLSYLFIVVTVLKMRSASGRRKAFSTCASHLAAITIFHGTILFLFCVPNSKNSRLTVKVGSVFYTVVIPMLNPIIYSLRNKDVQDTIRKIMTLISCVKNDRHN
# Method in brief: as §1
# UniProt Q920P2 = biological target: T3, UniProt Q920P2
# T3 sequence (whole entry): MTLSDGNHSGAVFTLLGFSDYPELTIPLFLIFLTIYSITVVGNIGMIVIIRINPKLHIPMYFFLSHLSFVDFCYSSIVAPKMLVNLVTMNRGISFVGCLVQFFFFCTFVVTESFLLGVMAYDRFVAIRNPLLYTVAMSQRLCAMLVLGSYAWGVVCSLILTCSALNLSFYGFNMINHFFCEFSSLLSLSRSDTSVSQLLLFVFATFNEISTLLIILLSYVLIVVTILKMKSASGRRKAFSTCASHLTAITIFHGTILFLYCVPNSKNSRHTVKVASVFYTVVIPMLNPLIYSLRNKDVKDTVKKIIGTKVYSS
# Method in brief: as §1
# UniProt Q924H8 = biological target: T4, UniProt Q924H8
# T4 sequence (whole entry): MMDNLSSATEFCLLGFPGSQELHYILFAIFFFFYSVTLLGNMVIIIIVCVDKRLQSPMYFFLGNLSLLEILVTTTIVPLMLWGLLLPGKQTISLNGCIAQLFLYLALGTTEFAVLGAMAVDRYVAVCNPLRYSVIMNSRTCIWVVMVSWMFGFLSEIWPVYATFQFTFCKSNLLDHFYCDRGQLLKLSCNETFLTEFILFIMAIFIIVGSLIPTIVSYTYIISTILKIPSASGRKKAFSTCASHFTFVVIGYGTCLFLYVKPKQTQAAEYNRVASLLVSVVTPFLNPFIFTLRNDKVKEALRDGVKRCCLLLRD
# Method in brief: as §1
# UniProt Q9EPN9 = biological target: T5, UniProt Q9EPN9
# T5 sequence (whole entry): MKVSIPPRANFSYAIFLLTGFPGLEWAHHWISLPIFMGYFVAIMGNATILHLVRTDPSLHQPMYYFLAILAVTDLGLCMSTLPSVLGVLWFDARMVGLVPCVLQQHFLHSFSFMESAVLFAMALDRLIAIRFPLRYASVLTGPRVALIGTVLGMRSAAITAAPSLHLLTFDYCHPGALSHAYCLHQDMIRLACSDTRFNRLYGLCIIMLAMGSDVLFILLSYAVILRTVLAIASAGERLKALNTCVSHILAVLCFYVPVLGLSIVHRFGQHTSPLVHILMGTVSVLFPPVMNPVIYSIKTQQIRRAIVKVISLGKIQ
# Method in brief: as §1
# UniProt Q9R0K2 = biological target: UniProt Q9R0K2
# Chain of UniProt Q9R0K2 (Q9R0K2 as listed by the source): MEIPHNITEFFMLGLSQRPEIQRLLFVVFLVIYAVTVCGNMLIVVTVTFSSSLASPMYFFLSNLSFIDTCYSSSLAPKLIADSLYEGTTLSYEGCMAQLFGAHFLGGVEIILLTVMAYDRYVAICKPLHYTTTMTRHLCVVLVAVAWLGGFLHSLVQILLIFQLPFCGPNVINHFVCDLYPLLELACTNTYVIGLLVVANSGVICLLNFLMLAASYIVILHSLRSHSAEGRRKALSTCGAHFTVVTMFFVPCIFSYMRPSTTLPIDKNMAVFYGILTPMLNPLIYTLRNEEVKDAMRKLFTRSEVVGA
# Method in brief: as §1
# UniProt Q9WU86 = biological target: T6, UniProt Q9WU86
# T6 sequence (whole entry): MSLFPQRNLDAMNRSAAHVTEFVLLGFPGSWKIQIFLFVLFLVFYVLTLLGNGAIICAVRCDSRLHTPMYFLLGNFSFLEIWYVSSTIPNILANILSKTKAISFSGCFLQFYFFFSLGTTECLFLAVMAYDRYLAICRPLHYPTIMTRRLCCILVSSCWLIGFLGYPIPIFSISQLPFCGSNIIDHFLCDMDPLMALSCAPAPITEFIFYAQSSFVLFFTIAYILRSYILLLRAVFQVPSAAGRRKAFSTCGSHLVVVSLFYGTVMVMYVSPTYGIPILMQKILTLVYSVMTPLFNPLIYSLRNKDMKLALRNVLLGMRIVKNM
# Method in brief: as §1
# UniProt Q99NH4 = biological target: UniProt Q99NH4
# Chain of UniProt Q99NH4 (Q99NH4 as listed by the source): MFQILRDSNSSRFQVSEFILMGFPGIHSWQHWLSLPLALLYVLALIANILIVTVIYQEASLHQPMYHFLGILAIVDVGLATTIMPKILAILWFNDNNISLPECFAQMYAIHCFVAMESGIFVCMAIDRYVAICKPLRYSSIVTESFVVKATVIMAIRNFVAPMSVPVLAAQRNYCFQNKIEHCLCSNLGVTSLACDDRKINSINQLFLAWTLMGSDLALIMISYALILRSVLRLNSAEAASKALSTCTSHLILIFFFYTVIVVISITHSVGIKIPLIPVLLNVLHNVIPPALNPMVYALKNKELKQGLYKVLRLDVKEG
# Method in brief: as §1
# UniProt Q924X8 = biological target: UniProt Q924X8
# Chain of UniProt Q924X8 (Q924X8 as listed by the source): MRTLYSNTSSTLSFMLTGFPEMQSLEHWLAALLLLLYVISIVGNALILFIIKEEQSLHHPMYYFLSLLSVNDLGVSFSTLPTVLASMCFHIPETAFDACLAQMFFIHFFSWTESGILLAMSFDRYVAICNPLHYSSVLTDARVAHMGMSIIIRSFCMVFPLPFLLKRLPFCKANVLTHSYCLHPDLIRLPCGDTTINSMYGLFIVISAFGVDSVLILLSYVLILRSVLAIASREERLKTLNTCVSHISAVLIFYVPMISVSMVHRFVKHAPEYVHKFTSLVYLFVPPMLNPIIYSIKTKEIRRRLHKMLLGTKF
# Method in brief: as §1
# UniProt Q9WU94 = biological target: UniProt Q9WU94
# Chain of UniProt Q9WU94 (Q9WU94 as listed by the source): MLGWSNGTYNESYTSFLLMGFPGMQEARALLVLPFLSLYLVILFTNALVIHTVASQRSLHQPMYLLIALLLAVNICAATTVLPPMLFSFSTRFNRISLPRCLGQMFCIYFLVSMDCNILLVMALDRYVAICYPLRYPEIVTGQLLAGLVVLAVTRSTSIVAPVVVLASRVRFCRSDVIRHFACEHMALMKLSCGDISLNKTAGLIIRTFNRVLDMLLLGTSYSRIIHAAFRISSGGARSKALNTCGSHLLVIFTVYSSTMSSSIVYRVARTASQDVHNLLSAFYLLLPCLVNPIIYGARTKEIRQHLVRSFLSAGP
# Method in brief: as §1
smiles,measurement,setting,value
O=Cc1ccc2c(c1)OCO2,odorant receptor agonist call,UniProt Q8VH21,inactive
same,odorant receptor agonist call,UniProt Q920P1,inactive
same,odorant receptor agonist call,UniProt Q920P2,inactive
same,odorant receptor agonist call,UniProt Q924H8,inactive
CCC1CCC(=O)O1 (configuration not stated),odorant receptor agonist call,UniProt Q9EPN9,inactive
same,odorant receptor agonist call,UniProt Q9R0K2,inactive
same,odorant receptor agonist call,UniProt Q9WU86,inactive
C=CCOC(=O)Cc1ccccc1,odorant receptor agonist call,UniProt Q8VH21,inactive
same,odorant receptor agonist call,UniProt Q924H8,inactive
same,odorant receptor agonist call,UniProt Q9EPN9,active
same,odorant receptor agonist call,UniProt Q9R0K2,active
same,odorant receptor agonist call,UniProt Q9WU86,inactive
C=C(C)C1CC=C(C=O)CC1 (configuration not stated),odorant receptor agonist call,UniProt Q8VH21,inactive
same,odorant receptor agonist call,UniProt Q924H8,inactive
Cc1ccc(OC(=O)Cc2ccccc2)cc1,odorant receptor agonist call,UniProt Q8VH21,inactive
same,odorant receptor agonist call,UniProt Q924H8,inactive
O=c1cc(O)c2ccccc2o1,odorant receptor agonist call,UniProt Q8VH21,inactive
same,odorant receptor agonist call,UniProt Q924H8,inactive
same,odorant receptor agonist call,UniProt Q9EPN9,inactive
same,odorant receptor agonist call,UniProt Q9R0K2,inactive
same,odorant receptor agonist call,UniProt Q9WU86,inactive
COc1ccc(C=O)cc1,odorant receptor agonist call,UniProt Q8VH21,inactive
same,odorant receptor agonist call,UniProt Q924H8,inactive
CC(C=O)Cc1ccc2c(c1)OCO2 (configuration not stated),odorant receptor agonist call,UniProt Q8VH21,inactive
same,odorant receptor agonist call,UniProt Q924H8,inactive
O=Cc1ccccc1,odorant receptor agonist call,UniProt Q8VH21,active
same,odorant receptor agonist call,UniProt Q924H8,inactive
O=CC=Cc1ccccc1,odorant receptor agonist call,UniProt Q8VH21,inactive
same,odorant receptor agonist call,UniProt Q924H8,inactive
CSSC,odorant receptor agonist call,UniProt Q8VH21,inactive
same,odorant receptor agonist call,UniProt Q924H8,inactive
CCCCC(Br)C(=O)O (configuration not stated),odorant receptor agonist call,UniProt Q8VH21,inactive
same,odorant receptor agonist call,UniProt Q924H8,inactive
same,odorant receptor agonist call,UniProt Q99NH4,active
O=C(O)CCCCCCCBr,odorant receptor agonist call,UniProt Q924X8,active
same,odorant receptor agonist call,UniProt Q99NH4,active
same,odorant receptor agonist call,UniProt Q9WU94,inactive
C=CCc1ccc2c(c1)OCO2,odorant receptor agonist call,UniProt Q920P1,inactive
same,odorant receptor agonist call,UniProt Q920P2,inactive
Oc1ccccc1Br,odorant receptor agonist call,UniProt Q8VH21,inactive
same,odorant receptor agonist call,UniProt Q924H8,inactive
C=CCc1ccccc1,odorant receptor agonist call,UniProt Q920P1,inactive
same,odorant receptor agonist call,UniProt Q920P2,inactive
same,odorant receptor agonist call,UniProt Q9EPN9,inactive
same,odorant receptor agonist call,UniProt Q9R0K2,inactive
same,odorant receptor agonist call,UniProt Q9WU86,active
OCc1ccc2c(c1)OCO2,odorant receptor agonist call,UniProt Q8VH21,inactive
same,odorant receptor agonist call,UniProt Q924H8,inactive
CCCCCCC(Br)C(=O)O (configuration not stated),odorant receptor agonist call,UniProt Q8VH21,inactive
same,odorant receptor agonist call,UniProt Q924H8,inactive
c1ccncc1,odorant receptor agonist call,UniProt Q920P1,inactive
same,odorant receptor agonist call,UniProt Q920P2,inactive
